Source: PubChem (several laboratories)
A selection: hits, their analogues and other compounds. The true share with any hit is near 3.7%.
Efa HMGR inh – inhibitors of class II HMG-CoA reductase from Enterococcus faecalis. purified E. faecalis HMGR, NADPH absorbance 340 nm kinetic. hit rate 0.41% among 190,000. AID 1066. inhibition, % at 10 µM;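 active means inhibition above a set limit, the median over all tested compounds plus 3 SD, cut at about 9.5% in these data; inconclusive means no clear call, values can overlap the other calls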;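 further: enzyme runs in reverse so mevalonate oxidation gives rising NADPH absorbance; 0% = complete reaction with DMSO and 100% = background rate lacking mevalonate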
RAM network inh – yeast RAM network inhibition; hit rate 1.8% among 190,000; S. cerevisiae dse1pr::URA3 reporter, 5-FOA growth OD615, 2 d; analog-sensitive cbk1-as2 kinase mutant strain; inhibition, % at 50 µM;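 active means inhibition above a set limit, 3 SD over mean compound inhibition, cut at about 8.4% in these data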;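 further: 0% = DMSO-only wells with no growth and 100% = 10 µM 1-NA-PP1 full growth; inhibition rescues growth on 5-FOA so higher OD means more RAM inhibition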
BB579 growth dn – chemicals that inhibit yeast BB579 growth in restrictive medium (lifespan-shortening candidates). S. cerevisiae BB579 growth, OD615, 48 h. inhibition, % at 10 µM. hit rate 0.51% among 140,000. AID 804;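 active means inhibition above a set limit, 3 SD over the mean compound inhibition, cut at about 44% in these data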
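Test system: S. cerevisiae DeaD strain BB579 yeast; Medium: restrictive CSMM-D medium; Compound: one dose, 10 µM compound with 0.25% DMSO; Incubation: 4 h cell preincubation, 48 h compound exposure, 30 °C humidified; Signal: OD at 615 nm; Benchmarks: amphotericin B at 10 µg/mL as positive control.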
Yeast life ext – yeast lifespan extension; S. cerevisiae growth with nicotinamide, OD615; deaD strain in restrictive glucose medium; inhibition of the nicotinamide effect, % at 10 µM; hit rate 0.68% among 130,000; AID 775;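 active means inhibition above a set limit, placed 3 SD over the median of all compounds, cut at about 26% in these data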;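 further: 0% = nicotinamide-treated wells and 100% = cells grown without nicotinamide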
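System: Modified budding yeast, DeaD strain | Buffer or medium: Restrictive glucose medium | Also added: 1.5 mM nicotinamide | Doses: 10 µM single point, 0.25% DMSO | Schedule: 48 h compound exposure at 30 °C, humidified | Detection: Absorbance at 615 nm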
INS promoter inh – TRM-6 insulin promoter activity inhibition | TRM-6 cells (human fetal islet line), insulin promoter-eGFP reporter, imaging; reporter expression induced with tamoxifen | inhibition, % at 2 µM | hit rate 0.9% among 130,000;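 active means inhibition above the mean plus 3 SD, with well images judged a real hit on visual review, cut at about 60% in these data, passing the limit was not always enough; inconclusive means inhibition over the cutoff but images rejected on review; inactive means inhibition not above the cutoff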
Starred values were filed as active, the others as inactive; ? = inconclusive; . = not tested or not shown.

SMILES	Efa HMGR inh	RAM network inh	BB579 growth dn	Yeast life ext	INS promoter inh
CCOCC(=O)Nc1cc(C(=O)OC)ccc1C(=O)OC	-2.9	1.6	-10.5	-5.9	-10.5
CCOC(=O)c1c(CN(C)C)n(-c2ccccc2)c2cc(Br)c(OC)cc12	0.1	1.2	-61.0	26.0*	-26.7
COC(=O)c1sccc1N/N=C/c1cccc(Oc2ccccc2)c1	-2.0	8.5*	-79.2	5.3	43.8
COc1cccc(-c2cc(C(F)(F)F)nc(NCc3ccco3)n2)c1	-4.5	8.9*	-72.0	-8.9	-8.6
c1ccc(-c2cc(-c3ccccc3)n3ncnc3n2)cc1	-4.8	0.1	.	.	69.2*
CSc1nc(-c2ccc(Cl)cc2Cl)[nH]c(=O)c1C#N	-5.3	4.9	-44.8	0.2	78.6*
CCN1CCN(C(=O)c2ccc3c(c2)S(=O)(=O)c2ccccc2C3=O)CC1	-4.2	-0.4	.	.	.
O=C(O)CC(NC(=O)c1sc2ccccc2c1Cl)c1ccc(OC2CCCC2)cc1 (stereo not given)	2.7	9.6*	.	.	63.6
CC(=O)Nc1ccc(NC(=O)c2ccccc2CCc2ccccc2)cc1	-8.0	4.5	.	.	.
O=C(CCl)NC(=O)NC12CC3CC(CC(C3)C1)C2	-2.5	0.7	15.2	35.0*	58.1
CC(=O)c1c(C)[nH]c(C(=O)COC(=O)CCSc2ccccc2)c1C	-1.8	3.0	-15.0	-0.7	-23.3
COc1cccc(C2C3=C(CC(C)(C)CC3=O)OC(N)=C2[N+](=O)[O-])c1 (stereo not given)	-3.2	2.8	-27.5	-5.2	-48.0
C=CCc1c(C)[nH]c2c(OC)cccc2c1=S	-2.8	1.5	.	.	.
COc1ccc(C(=O)N/N=C/c2cccc3cccnc23)cc1	-8.7	0.8	-4.8	-12.5	.
CC1(C)CC(=O)C2=C(C1)OC(N)=C([N+](=O)[O-])C2c1cccs1 (stereo not given)	-1.1	0.1	-20.5	27.6*	26.7
Cn1c(SCc2ccc(F)cc2)nnc1-c1cccs1	-12.5	-0.1	-56.4	-10.1	70.6*
COC(=O)c1ccc(/C(O)=C(\C#N)c2nc3ccccc3s2)cc1	-3.6	0.3	-3.9	31.4*	.
COc1ccccc1Nc1ncc(-c2cccs2)s1	-6.5	9.9*	-37.6	-11.4	.
CC(C)(C)NC(=O)c1cccc(NC(=O)c2ccco2)c1	-5.2	-0.1	-7.2	.	-66.7
COc1cc(OC)cc(-c2nc3ccccc3c(=O)n2OC(=O)c2ccc(Br)cc2)c1	0.5	2.3	-10.9	71.0*	16.7
O=C(OCc1ccc(F)cc1)c1ccc2c(c1)-c1ccccc1C2=O	-5.4	10.5*	-61.1	-15.4	-20.7
CCN(CC)S(=O)(=O)c1ccc(C(=O)NCCSc2c[nH]c3ccccc23)cc1	-4.0	8.7*	-23.2	-0.2	-21.9
CN1CCN(C(=O)C2=C[C@@H](C3CC3)C[C@@H](OCc3ccc(CO)cc3)O2)CC1	9.8*	-1.8	.	.	.
CCOC(=O)c1c(C)[nH]c(C(=O)COC(=O)CCSc2ccccc2)c1C	0.0	9.5*	-48.6	5.3	-33.3
COc1ccc(N=C2S/C(=C\c3cccs3)C(=O)N2CC(C)C)cc1	5.3	5.5	-52.4	4.6	3.3
SMILES	Efa HMGR inh	RAM network inh	BB579 growth dn	Yeast life ext	INS promoter inh
COc1ccc(C2C(C(C)=O)=C(C)N=c3s/c(=C\c4ccco4)c(=O)n32)c(OC)c1 (stereo not given)	-1.1	3.3	-38.9	-5.0	.
O=C(NCC1CCCO1)C(c1cccs1)N(C(=O)c1ccc(-c2ccccc2)[nH]1)C1CCCC1 (stereo not given)	-5.8	1.7	-15.6	-4.5	6.9
COc1ccc(OCCC(=O)OCC(=O)NCc2ccccc2)cc1	-1.9	0.5	-16.7	-6.7	.
O=C(Nc1ccc(F)cc1)C1C(c2ccccc2)C1(Cl)Cl (stereo not given)	-0.6	-0.8	-15.6	-6.5	13.3
CCOC(=O)C1=C(C)Nc2nc(=S)[nH]n2C1c1ccc(Cl)cc1 (stereo not given)	1.1	3.3	-49.6	61.8*	37.1
O=C(Cn1ncc(Cl)c(Cl)c1=O)N1CCN(S(=O)(=O)c2ccc3ccccc3c2)CC1	-6.5	3.5	-3.2	1.5	.
Cc1ccc(C(=O)NC(C)c2ccc3c(c2)OCO3)s1 (stereo not given)	13.3*	2.2	.	.	0.0
CCOc1ccc(NC(=O)C23CC4CC(C2)CC(c2ccccc2)(C4)C3)cc1	1.9	8.6*	-60.5	12.9	-78.6
Cn1nc(C(F)(F)F)c(/C=N/OC(=O)c2ccccc2)c1Sc1ccc(Cl)cc1	-3.8	10.4*	-53.5	-10.6	.
S=C(NCCc1ccccc1)N/N=C/c1ccccc1Cl	-5.3	1.2	-26.2	-2.0	.
O=C(CN(Cc1ccco1)C(=O)Cn1nnc(-c2cccs2)n1)NCC1CCCO1 (stereo not given)	-5.5	0.4	.	.	-93.3
CC1(/[N+]([O-])=C/c2ccccc2F)CCCCC1=O (stereo not given)	-3.4	1.4	.	.	-58.8
COc1cccc(N2CCN(C(=O)CSc3ccc(F)cc3)CC2)c1	4.1	1.5	.	.	-35.7
O=C(CSc1nnc(-c2ccco2)n1Cc1ccco1)Nc1ccccc1	-6.0	11.3*	-19.4	-7.8	-10.3
O=C(COC(=O)CNC(=O)c1cccc([N+](=O)[O-])c1)NCc1ccco1	-1.9	1.9	.	.	.
C=C(C)COc1ccc(-c2[nH]ncc2-c2ccccc2)c(O)c1	-5.7	-1.2	88.4*	-16.8	-13.2
Cc1ccc2nc(-c3ccc(NS(=O)(=O)c4ccc(F)c(F)c4)cc3)sc2c1	-4.8	5.4	68.5*	-7.0	23.8
CCOC(=O)COn1c(=O)c[n+]([O-])c2ccccc21	2.2	0.5	-25.0	-3.0	100.0*
OC(COc1ccc2ccccc2c1Br)Cn1cnc(-c2ccccc2)c1 (stereo not given)	-3.5	-1.7	92.6*	-14.2	3.2
Oc1c(I)cc(I)c2cccnc12	0.7	-0.7	82.9*	-4.0	-14.3
Cn1c(CN2CCCC2)nc2cc(NC(=O)COc3ccc([N+](=O)[O-])cc3)ccc21	4.8	-0.4	1.8	3.1	-166.7
O=C(COC(=O)c1ccc[n+]([O-])c1)Nc1c(Br)cc([N+](=O)[O-])cc1Br	-0.5	1.5	.	.	.
Cc1cc(C)nc(SCc2cc(=O)c(OC(=O)c3cc([N+](=O)[O-])ccc3Cl)co2)n1	-5.0	3.0	-38.7	19.2	.
CC(=O)c1cnc(-c2ccccn2)s1	-9.2	1.8	.	.	27.3
CCCCSCCCNC(=O)Nc1ccc(CC)cc1	0.8	0.2	.	.	54.5
SMILES	Efa HMGR inh	RAM network inh	BB579 growth dn	Yeast life ext	INS promoter inh
Cc1ccc(SCc2ccc(C(=O)Nc3cccc([N+](=O)[O-])c3)cc2)cc1	-5.3	9.6*	-35.1	-7.6	23.3
CC(C)c1ccc(/C=C/C(=O)CCC(=O)O)cc1	3.1	-0.5	.	.	-21.4
Cc1cc(N)n2ncc(-c3cccc(Br)c3)c2n1	-4.7	0.1	-35.6	-13.7	93.3*
CSc1nc(-c2ccc(Cl)cc2)nn1C(=O)c1ccccc1	-3.6	5.4	-51.5	0.1	79.4*
Cc1ccc(S(=O)(=O)CCCS(=O)(=O)c2ccc(C)cc2)cc1	10.7*	0.6	-18.8	0.8	13.3
O=C(Nc1cccc(C(=O)N2CCN(c3cccc(Cl)c3)CC2)c1)c1ccccc1	-1.7	4.4	.	.	15.0
